In ChEMBL document CHEMBL5653631, “A Potent and Selective ULK1 Inhibitor Suppresses Autophagy and Sensitizes Cancer Cells to Nutrient Stress” (iScience, 2018):
Each block holds one compound with its values, some of them ahead of it.

How the values were obtained:
[1] = target: T1, Serine/threonine-protein kinase BRSK1 (Homo sapiens) (UniProt Q8TDC3); assay: Inhibition of human recombinant BRSK1 at 500 nM in presence of ATP by radiometric assay relative to control
T1 sequence (whole entry): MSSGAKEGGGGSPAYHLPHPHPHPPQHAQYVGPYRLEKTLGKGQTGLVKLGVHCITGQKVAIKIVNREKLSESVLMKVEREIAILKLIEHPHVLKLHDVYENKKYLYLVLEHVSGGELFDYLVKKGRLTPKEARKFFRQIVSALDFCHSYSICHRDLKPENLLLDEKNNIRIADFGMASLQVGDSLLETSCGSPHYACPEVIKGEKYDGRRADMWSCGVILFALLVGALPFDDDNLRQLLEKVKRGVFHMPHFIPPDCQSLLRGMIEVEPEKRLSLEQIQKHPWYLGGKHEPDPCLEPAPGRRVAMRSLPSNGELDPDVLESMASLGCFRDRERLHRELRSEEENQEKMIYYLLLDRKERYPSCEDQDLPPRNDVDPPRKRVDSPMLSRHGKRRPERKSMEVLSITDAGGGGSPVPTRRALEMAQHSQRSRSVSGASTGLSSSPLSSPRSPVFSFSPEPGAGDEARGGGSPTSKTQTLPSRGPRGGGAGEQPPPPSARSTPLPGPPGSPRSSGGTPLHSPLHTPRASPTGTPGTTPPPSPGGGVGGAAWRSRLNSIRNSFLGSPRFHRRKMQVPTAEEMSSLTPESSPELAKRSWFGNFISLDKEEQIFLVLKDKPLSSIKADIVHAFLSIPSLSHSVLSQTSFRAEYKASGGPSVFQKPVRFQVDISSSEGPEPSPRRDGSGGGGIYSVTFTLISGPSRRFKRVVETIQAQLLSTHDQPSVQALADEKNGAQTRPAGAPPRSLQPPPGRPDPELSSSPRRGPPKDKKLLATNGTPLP
Summary of the method: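 Recombinant human kinase panel (327 kinases) run as radiometric activity assays, each kinase in duplicate at one compound concentration. Activity remaining expressed relative to vehicle control; percent inhibition taken as 100% minus % activity remaining.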

[2] = target: BDNF/NT-3 growth factors receptor (Homo sapiens) (UniProt Q16620); assay: Inhibition of human recombinant TRKB at 500 nM related to control ULK1
[3] = target: Activated CDC42 kinase 1 (Homo sapiens) (UniProt Q07912); assay: Inhibition of human recombinant ACK at 15 nM in presence of ATP by radiometric assay relative to control
Summary of the method: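 Panel of 327 recombinant human kinases in radiometric activity assays, each screened in duplicate at a single inhibitor concentration; percent activity remaining relative to vehicle control, percent inhibition taken as 100 minus activity remaining.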

[4] = target: T2, Tyrosine-protein kinase Mer (Homo sapiens) (UniProt Q12866); assay: Inhibition of human recombinant MER at 15 nM in presence of ATP by radiometric assay relative to control
T2 sequence (whole entry): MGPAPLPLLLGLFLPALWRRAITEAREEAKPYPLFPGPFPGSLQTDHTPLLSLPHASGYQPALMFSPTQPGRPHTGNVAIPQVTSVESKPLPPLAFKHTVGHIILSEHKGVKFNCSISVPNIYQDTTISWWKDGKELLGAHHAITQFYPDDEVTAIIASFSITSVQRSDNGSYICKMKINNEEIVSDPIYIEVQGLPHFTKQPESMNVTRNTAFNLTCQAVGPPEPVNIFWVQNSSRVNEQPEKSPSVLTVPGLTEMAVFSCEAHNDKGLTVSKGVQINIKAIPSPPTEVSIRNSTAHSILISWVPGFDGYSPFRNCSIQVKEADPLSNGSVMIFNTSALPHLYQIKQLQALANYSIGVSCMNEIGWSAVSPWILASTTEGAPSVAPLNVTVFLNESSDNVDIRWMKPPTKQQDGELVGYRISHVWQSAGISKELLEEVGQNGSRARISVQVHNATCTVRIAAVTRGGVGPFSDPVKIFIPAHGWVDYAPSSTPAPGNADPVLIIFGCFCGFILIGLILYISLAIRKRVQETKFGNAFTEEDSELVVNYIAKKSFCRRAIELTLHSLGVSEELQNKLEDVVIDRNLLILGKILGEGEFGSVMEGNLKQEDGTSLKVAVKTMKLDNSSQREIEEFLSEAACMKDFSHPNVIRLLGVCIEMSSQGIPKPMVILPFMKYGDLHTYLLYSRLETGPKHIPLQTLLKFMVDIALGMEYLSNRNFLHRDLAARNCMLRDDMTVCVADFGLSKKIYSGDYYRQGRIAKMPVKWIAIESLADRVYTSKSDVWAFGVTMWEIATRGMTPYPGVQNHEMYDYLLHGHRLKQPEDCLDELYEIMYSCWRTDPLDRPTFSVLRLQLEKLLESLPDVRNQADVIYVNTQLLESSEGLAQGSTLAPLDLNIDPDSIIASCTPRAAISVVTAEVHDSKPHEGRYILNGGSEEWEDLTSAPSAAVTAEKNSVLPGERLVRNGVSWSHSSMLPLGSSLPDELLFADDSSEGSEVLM

[5] = target: Tyrosine-protein kinase Yes (Homo sapiens) (UniProt P07947); assay: Inhibition of human recombinant YES at 15 nM related to control ULK1
[6] = target: Serine/threonine-protein kinase WNK2 (Homo sapiens) (UniProt Q9Y3S1); assay: Inhibition of human recombinant Wnk2 at 40 nM in presence of ATP by radiometric assay relative to control
Serine/threonine-protein kinase WNK2 (Homo sapiens), sequence (Q9Y3S1 whole entry): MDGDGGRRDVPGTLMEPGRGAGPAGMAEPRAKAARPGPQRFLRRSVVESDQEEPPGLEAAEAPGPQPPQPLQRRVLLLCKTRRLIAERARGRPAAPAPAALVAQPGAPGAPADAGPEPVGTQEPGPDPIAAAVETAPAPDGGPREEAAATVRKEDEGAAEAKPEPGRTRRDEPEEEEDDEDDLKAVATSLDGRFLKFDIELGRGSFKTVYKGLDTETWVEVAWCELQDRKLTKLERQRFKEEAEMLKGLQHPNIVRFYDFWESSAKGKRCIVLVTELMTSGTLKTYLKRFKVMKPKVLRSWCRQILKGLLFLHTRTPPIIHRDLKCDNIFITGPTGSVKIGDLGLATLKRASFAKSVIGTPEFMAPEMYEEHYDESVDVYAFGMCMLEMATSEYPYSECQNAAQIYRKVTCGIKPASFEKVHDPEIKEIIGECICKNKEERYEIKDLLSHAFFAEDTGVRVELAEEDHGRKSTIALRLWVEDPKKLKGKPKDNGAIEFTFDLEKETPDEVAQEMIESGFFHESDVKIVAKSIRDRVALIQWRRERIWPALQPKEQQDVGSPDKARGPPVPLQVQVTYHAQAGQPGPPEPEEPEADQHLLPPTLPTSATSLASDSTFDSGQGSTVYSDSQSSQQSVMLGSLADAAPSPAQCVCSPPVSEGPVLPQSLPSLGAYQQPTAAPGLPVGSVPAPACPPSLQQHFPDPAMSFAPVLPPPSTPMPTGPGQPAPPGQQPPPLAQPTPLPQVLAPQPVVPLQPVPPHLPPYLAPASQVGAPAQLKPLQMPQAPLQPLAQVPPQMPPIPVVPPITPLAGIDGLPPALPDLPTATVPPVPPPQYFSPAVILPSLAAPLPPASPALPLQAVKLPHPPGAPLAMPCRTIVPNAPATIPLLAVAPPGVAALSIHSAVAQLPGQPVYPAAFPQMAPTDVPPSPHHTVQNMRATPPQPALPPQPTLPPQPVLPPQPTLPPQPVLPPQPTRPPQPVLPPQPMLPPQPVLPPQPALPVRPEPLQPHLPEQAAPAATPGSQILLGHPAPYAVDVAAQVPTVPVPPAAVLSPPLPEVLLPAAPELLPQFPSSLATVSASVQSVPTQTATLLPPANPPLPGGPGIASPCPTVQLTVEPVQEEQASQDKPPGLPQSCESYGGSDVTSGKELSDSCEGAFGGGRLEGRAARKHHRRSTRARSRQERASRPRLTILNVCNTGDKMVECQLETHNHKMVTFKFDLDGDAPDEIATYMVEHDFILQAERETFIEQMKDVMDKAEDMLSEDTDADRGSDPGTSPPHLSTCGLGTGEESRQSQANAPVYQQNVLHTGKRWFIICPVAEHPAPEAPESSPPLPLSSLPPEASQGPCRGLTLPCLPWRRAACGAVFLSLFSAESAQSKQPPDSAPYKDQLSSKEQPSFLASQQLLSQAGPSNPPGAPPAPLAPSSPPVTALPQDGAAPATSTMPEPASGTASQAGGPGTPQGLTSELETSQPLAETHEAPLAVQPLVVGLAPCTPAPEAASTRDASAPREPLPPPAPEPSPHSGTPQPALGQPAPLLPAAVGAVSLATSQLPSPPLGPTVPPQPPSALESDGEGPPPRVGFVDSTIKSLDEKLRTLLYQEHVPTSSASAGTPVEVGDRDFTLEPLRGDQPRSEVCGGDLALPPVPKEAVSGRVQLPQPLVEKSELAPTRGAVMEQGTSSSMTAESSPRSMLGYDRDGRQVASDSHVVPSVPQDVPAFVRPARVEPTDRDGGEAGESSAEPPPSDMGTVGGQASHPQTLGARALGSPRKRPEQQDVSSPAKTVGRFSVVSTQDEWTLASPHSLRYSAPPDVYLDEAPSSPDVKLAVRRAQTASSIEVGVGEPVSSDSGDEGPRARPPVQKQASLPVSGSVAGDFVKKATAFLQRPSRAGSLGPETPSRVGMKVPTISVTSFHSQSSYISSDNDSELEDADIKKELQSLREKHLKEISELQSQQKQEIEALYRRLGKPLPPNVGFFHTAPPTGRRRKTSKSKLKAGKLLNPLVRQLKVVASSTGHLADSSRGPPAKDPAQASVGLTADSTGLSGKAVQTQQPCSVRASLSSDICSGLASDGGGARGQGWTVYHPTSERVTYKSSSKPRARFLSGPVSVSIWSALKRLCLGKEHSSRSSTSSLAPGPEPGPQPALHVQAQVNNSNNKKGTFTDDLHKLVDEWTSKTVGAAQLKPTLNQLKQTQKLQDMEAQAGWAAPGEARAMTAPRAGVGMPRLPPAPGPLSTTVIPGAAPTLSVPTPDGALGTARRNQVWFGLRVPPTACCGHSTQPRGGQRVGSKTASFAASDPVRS

Activated CDC42 kinase 1 (Homo sapiens), sequence (Q07912 whole entry, looked up): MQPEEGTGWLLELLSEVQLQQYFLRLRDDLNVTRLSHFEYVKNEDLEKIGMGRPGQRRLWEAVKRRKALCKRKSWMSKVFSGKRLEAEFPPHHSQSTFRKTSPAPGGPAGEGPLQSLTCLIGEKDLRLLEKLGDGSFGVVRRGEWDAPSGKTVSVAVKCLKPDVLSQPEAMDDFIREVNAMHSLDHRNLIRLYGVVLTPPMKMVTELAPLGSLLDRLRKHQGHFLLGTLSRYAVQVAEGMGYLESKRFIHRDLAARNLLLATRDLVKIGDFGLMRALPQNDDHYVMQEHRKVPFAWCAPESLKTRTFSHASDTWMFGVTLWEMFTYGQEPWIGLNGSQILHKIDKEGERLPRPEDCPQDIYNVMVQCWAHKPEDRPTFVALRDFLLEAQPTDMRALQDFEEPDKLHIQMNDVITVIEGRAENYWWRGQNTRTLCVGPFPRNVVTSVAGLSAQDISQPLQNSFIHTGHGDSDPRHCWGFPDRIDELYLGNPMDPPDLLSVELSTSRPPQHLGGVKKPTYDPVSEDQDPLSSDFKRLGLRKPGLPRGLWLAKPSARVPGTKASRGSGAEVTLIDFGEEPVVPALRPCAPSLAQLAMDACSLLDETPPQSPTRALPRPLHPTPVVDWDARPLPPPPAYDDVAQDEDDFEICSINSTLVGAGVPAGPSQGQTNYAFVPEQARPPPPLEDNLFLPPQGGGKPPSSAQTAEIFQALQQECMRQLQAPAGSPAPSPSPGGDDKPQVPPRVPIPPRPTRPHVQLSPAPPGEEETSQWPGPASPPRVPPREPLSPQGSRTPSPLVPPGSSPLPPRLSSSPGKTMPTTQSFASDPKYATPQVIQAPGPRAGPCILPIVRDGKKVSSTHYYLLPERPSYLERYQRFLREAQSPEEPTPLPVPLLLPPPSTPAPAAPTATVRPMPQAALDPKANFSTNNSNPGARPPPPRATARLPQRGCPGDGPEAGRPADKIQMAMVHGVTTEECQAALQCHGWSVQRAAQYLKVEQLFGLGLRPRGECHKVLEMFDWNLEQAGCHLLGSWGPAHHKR
Tyrosine-protein kinase Yes (Homo sapiens), sequence (P07947 2-543 limits assumed): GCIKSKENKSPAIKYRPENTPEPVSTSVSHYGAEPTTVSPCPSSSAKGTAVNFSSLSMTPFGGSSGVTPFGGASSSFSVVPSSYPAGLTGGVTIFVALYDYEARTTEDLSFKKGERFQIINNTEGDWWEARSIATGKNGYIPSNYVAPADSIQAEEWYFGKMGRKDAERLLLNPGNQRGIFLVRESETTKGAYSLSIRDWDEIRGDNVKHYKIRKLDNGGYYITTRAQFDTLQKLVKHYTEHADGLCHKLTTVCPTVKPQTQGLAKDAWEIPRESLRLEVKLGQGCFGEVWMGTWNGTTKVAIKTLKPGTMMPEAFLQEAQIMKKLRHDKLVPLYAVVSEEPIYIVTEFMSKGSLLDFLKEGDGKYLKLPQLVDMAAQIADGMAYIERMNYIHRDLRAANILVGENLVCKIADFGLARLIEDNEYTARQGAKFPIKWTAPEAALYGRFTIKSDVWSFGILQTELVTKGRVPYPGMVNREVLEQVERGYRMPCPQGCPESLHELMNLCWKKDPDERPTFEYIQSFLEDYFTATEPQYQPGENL
BDNF/NT-3 growth factors receptor (Homo sapiens), sequence (Q16620 32-822 limits assumed): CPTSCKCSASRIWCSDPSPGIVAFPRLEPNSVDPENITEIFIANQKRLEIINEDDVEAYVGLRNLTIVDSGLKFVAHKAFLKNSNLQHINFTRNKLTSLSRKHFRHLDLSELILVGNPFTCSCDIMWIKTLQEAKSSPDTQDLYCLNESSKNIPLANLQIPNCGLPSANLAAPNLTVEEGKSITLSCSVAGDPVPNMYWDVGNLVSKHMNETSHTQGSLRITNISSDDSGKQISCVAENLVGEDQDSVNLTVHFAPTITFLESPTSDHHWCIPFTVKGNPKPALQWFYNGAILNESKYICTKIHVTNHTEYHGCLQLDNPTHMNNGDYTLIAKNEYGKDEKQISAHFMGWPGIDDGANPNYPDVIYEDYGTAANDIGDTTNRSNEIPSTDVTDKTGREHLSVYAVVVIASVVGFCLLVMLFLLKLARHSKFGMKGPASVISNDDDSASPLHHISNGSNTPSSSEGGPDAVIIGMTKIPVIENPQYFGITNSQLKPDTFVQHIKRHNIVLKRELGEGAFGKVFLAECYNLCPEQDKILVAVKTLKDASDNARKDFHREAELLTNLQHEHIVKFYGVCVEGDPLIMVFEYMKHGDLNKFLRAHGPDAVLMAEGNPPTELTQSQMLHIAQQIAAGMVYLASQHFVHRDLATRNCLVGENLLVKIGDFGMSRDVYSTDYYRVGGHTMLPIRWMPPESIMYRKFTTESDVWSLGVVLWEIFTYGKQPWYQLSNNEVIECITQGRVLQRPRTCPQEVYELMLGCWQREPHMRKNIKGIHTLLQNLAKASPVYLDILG

inhibition [1]: 2% | fold change (FC) [2]: 0.65
SMILES: CNC(=O)c1ccccc1Oc1nc(Nc2cc(OC)c(OC)c(OC)c2)ncc1Br

inhibition [3]: 0% | inhibition [4]: 34% | fold change (FC) [5]: 0.86
SMILES: CC(C)[C@H](NC(=O)c1cc(-c2cnn3cc(-c4ccc(OCCN5CCCCC5)cc4)cnc23)cs1)C(F)(F)F

inhibition [6]: 3%
SMILES: O=C(N[C@@H](C1CC1)C(F)(F)F)c1cc(-c2cnn3cc(-c4ccc(F)cc4)cnc23)cs1
